# Rows were chosen to be rich in hits. Some 0.64% of all compounds tested hit in one or more screens of this group.
# TNAP inh hiacc: human TNAP enzyme inhibitors, primary screen, biochemical, luminescent, high phosphate acceptor level, uHTS; 0.03% of 200,000 active; inhibition, % at 20 µM; AID 1135, 2008; purified TNAP, CDP-star luminescence, 1 M DEA; Alkaline phosphatase, tissue-nonspecific isozyme (Homo sapiens), P05186;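 active = over 50% inhibition of tissue-nonspecific alkaline phosphatase at 20 µM in the single-dose screen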;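 also: plate controls were DMSO wells for no effect and EDTA-quenched wells as full inhibition for full effect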
# Target sequence (P05186 whole entry, looked up): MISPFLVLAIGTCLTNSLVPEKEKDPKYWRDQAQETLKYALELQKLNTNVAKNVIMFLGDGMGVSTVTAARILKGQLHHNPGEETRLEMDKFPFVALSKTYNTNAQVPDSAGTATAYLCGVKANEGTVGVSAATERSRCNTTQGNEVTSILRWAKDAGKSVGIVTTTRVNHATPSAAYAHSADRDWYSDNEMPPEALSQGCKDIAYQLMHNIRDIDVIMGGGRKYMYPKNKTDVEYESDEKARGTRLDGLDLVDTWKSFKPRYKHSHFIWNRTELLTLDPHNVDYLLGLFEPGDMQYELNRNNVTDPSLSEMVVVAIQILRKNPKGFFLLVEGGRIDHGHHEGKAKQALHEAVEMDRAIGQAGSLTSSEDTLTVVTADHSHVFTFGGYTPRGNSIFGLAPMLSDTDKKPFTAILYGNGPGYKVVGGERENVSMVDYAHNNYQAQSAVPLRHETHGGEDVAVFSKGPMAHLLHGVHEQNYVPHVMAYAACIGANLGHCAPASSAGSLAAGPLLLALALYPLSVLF
# TNAP act hi DEA: TNAP activators at high phosphate acceptor level, primary screen, biochemical, luminescence, uHTS. 200,000 tested, under 10 active. purified TNAP, CDP-star luminescence, 1 M DEA, 30 min; hits give high values; 0 = EDTA background, 1 = DMSO-only activity. activation factor at 20 µM;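 active = activation factor at least 2 at 20 µM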
#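 Test system – human TNAP · Doses – 20 µM single point · Incubation – 30 min, room temperature · Signal – luminescent substrate turnover signal · Read-out basis – activation factor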
# TNAP inh no acc: human TNAP enzyme inhibitors, primary screen, biochemical, luminescent, no phosphate acceptor, uHTS | Alkaline phosphatase, tissue-nonspecific isozyme (Homo sapiens), P05186 | purified TNAP, CDP-star luminescence, 30 min | inhibition, % at 20 µM | 0.26% of 200,000 active;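 active = tissue-nonspecific alkaline phosphatase inhibition above about 50% at 20 µM in the single-dose screen, limit read from the data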;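 also: 0% = DMSO negative control and 100% = EDTA positive control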
# PMI activator: activators of human PMI, primary screen, biochemical, fluorescence intensity, near-Km mannose 6-phosphate | Mannose-6-phosphate isomerase (Homo sapiens), P34949 | purified human PMI, coupled resazurin fluorescence, 20 min; hits give high values; 1 = vehicle control, 0 substrate-free wells | activation factor at 20 µM | 0.005% of 190,000 active;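 active = activation factor of 2 or more at 20 µM, relative to plate controls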
# PMI act satM6P: human PMI activators, high substrate, primary screen, biochemical, fluorescence intensity, near-saturating mannose 6-phosphate; activation factor at 20 µM; Mannose-6-phosphate isomerase (Homo sapiens), P34949; 0.34% of 190,000 active; coupled PMI enzyme assay, resazurin fluorescence, 20 min; hits give high values; 1 = untreated enzyme, 0 = substrate-free blank;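 active = activation factor of 2 or more at 20 µM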
#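 test system = human PMI in coupled enzyme assay | medium = HEPES-buffered pH 7.4 with magnesium and detergent | also added = 1.0 mM mannose-6-phosphate substrate with 0.22 mM NADP+ | compound = 20 µM single dose | times = 20 min incubation at room temperature | measured by = resorufin fluorescence (Ex 544/Em 590 nm) from resazurin via diaphorase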
# The depositor's hits bear a star; i = inactive.
SMILES,TNAP inh hiacc,TNAP act hi DEA,TNAP inh no acc,PMI activator,PMI act satM6P
N#Cc1c(-c2ccncc2)c2c([nH]c1=S)CCCC2,3,1,0,1.1,1.1
c1ccc(-c2csc(Nc3ncccn3)n2)cc1,-1,1,-2,1,1.1
COc1ccc(-c2cc(C(=O)NN)[nH]n2)cc1,8,0.9,93*,0.8,1
CCN(CC)c1ccc(N=Nc2nn(C)c(C)c2[N+](=O)[O-])cc1,56*,0.4,37,0.9,0.9
Cc1ccc(NC(=O)N2CCC(=O)N2)cc1,0,1,-8,1.3,2*
C#Cc1ccc([C@@H]2C=C(C(=O)N3CCN(Cc4ccc5c(c4)OCO5)CC3)O[C@H](OCCCCO)C2)cc1,-7,1.1,-9,1,1
C=CCN1C(=O)/C(=C\C=C2\N(C)c3ccccc3C2(C)C)SC1=S,49,0.5,-4,0.8,0.7
Cc1ccc(Cl)cc1N1CCN(C(=O)CN(C2CCCCC2)S(C)(=O)=O)CC1,0,1,-4,1,1
CSc1nc(-c2ccccc2)nn1S(=O)(=O)c1ccc(Cl)cc1,-7,1.1,2,1,1.1
NNc1nc(-c2ccccc2)cs1,7,0.9,-11,1.6,2*
Cc1cc(C)c2c(c1)C1C=CCC1C(c1ccc(S(=O)(=O)N3CCOCC3)cc1)N2 (configuration not stated),-3,1,-6,1.4,2.2*
CC(C)(C)C1CCC(=NNC(=O)C(=O)NCc2cccnc2)CC1 (configuration not stated),-2,1,-14,1,0.9
O=C(NNc1cccc(Cl)c1)c1cccnc1Cl,1,1,-6,1.7,2*
O=C1Nc2ccccc2N2CCCC12 (configuration not stated),1,1,-29,1.2,1.8
Clc1ccccc1-c1nc(-c2ccccc2)n[nH]1,3,1,91*,1,1
COc1cc(-c2nc(S(=O)(=O)c3ccc(C)cc3)c(N(C)C)o2)cc(OC)c1OC,1,1,-8,1.5,2*
Cc1ccc(N/N=C(\Cc2nc3ccccc3[nH]2)c2ccccc2)cc1,2,1,-32,1.5,2.2*
O=[N+]([O-])c1ccc(/C=N/NS(=O)(=O)c2ccc(Cl)cc2)o1,2,1,17,1.6,2.2*
CCSc1cc(C2C(C#N)=C(N)OC(C)=C2C(=O)OC)c(C)o1 (configuration not stated),-2,1,-10,1.5,2*
NC(=O)CC1NC(=O)c2cc([N+](=O)[O-])cc(I)c2OCCC(C(N)=O)NC(=O)[C@@H]2CCCN2C1=O (some centres not stated),-1,1,-11,1.2,1.2
c1ccc(-c2n[nH]c3ccccc23)cc1,10,0.9,90*,0.9,1
CCOC(=O)C1C(=O)Nc2nc(C)nn2C1c1ccccc1 (configuration not stated),-2,1,-2,0.8,0.8
CSc1nc(-c2ccccc2)nn1C(=O)c1ccccc1,0,1,56*,0.9,0.9
Cc1ccc(N/N=C(\C#N)C(N)=S)cc1C,10,0.9,15,1.3,2.1*
COc1ccc(C(=O)NNC(=O)CSc2ccccc2)cc1,-5,1.1,-51,0.9,1
Clc1ccc(-c2n[nH]c3c2CCCC3)cc1,-4,1,53*,0.9,0.9
CCOC(=O)C1=C(C)NC2=C(C(=O)CC(C)(C)C2)C1c1ccc(N(C)C)cc1 (configuration not stated),1,1,-10,1.2,1.5
COc1ccc([N+](=O)[O-])cc1NC(=O)c1cc(C)c(C)o1,-1,1,-6,1.2,1.2
COc1ccc(-c2[nH]ncc2CN(CCO)Cc2cccs2)c(F)c1,-6,1.1,69*,1,1
O=C(N/N=C/c1ccccc1C(=O)O)c1cc(-c2ccc3c4c(cccc24)CC3)n[nH]1,-2,1,74*,1,0.9

# Screens as filed in PubChem.
